In test [1] the test system is Canis familiaris. The test is described as follows: Change in heart contractile force of anaesthetized, open chest dogs following 0.875 mg/kg i.v. administration. It is filed as functional, Canis lupus familiaris. The note with it: route intravenous. In outline:
(§1)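 Anesthetized open-chest dogs, one drug per animal. Compound is in DMF diluted to 10% in saline, or given as the HCl salt in saline. It is infused into the femoral vein by pump at 0.58-2.2 mL/min in 3-4 stepwise cumulative doses, each over 5 min after the prior peak. Readings are CF by right-ventricle strain gauge, dP/dtmax by Millar LV catheter, HR by cardiotachometer and MAP from femoral artery, as % change from predrug control.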

The next test has as its target Phosphodiesterase 3 (Homo sapiens, UniProt Q14432+Q13370). As to the kind of experiment: Inhibition of phosphodiesterase fraction III in anesthetized open chest dogs. The note with it: target entry is the homologue from another species. The class given is functional, Canis lupus familiaris. A digest of the protocol:
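Enzyme is dog heart PDE-III, the third DEAE-cellulose fraction eluted at 800 mM sodium acetate. Compounds are tested at 0.01–1000 μM with 0.25 μM cAMP containing [³H]cAMP, in 0.05 M Tris-HCl pH 7.4 with 5 mM MgCl2. The reaction is stopped by heat, then snake venom converts product to adenosine. [³H]adenosine is counted by scintillation after Dowex separation. IC50 comes from ≥2 determinations, each in duplicate.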

In test [2] the test system is Canis familiaris. The test is described as follows: 50% increase in contractile force in one to three anesthetized dogs administered intravenously. The note with it: Canis lupus familiaris, iv. The class given is functional. A digest of the protocol:
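Anesthetized dogs (one to three). Compound is infused iv in three to four stepwise increasing doses, each over 5 min once the previous effect has peaked. Contractile force is recorded with a Walton Brodie strain gauge on the right ventricle. The dose (μg/kg) giving a 50% rise over control CF is read from the dose-response curve, graphically (n < 3) or by linear regression (n ≥ 3).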

The subject of test [3] is Canis familiaris. As to the kind of experiment: Change in left ventricular pressure of anaesthetized, open chest dogs following 0.875 mg/kg i.v. administration. It is filed as functional, Canis lupus familiaris, Heart left ventricle. The note with it: route intravenous. A digest of the protocol: as §1
The subject of test [4] is Canis familiaris. As to the kind of experiment: Percent change in mean arterial blood pressure (MAP) in anesthetized open chest dogs iv administration at 0.875 mg/kg. The class given is functional, Canis lupus familiaris. In outline: as §1
Test [5] relates to Canis familiaris. The test is described as follows: Percent change in heart rate (HR) in anesthetized open chest dogs after a iv dose of 0.875 mg/kg. It is filed as functional, Canis lupus familiaris. A digest of the protocol:
as §1

In test [6] the test system is Canis familiaris. The test is described as follows: Percent change in mean arterial blood pressure (MAP) in anesthetized open chest dogs iv administration at 0.8750 mg/kg. The class given is functional, Canis lupus familiaris. The note with it: dose 0.875 mg/kg. In outline: as §1
In test [7] the test system is Canis familiaris. As to the kind of experiment: Change in heart rate of anaesthetized, open chest dogs following 0.875 mg/kg i.v. administration. The note with it: route intravenous. It is filed as functional, Canis lupus familiaris. A digest of the protocol: as §1
The subject of test [8] is Canis familiaris. As to the kind of experiment: Percent change in mean arterial blood pressure (MAP) in anesthetized open chest dogs iv administration at 10 mg/kg. The class given is functional, Canis lupus familiaris. In outline:
as §1

The test system of test [9] is Canis familiaris. The test is described as follows: Percent increase in contractile force (CF) in anesthetized open-chest dogs id administration of 10 mg/kg. It is filed as functional, Canis lupus familiaris. The note with it: route intraduodenal. A digest of the protocol:
(§2)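 Anesthetized open-chest dogs. A 10-mL bolus is injected into the duodenum through a catheter placed 2 cm distal to the pylorus. Contractile force is measured with a Walton Brodie strain gauge sutured to the right ventricle, at a baseline tension of 100 g, and monitored continuously. Results are given as % increase from predrug control against cumulative dose.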

Test [10] deals with Canis familiaris. The test is described as follows: Percent change in heart rate (HR) in anesthetized open chest dogs after a iv dose of 10 mg/kg. The class given is functional, Canis lupus familiaris. In outline:
as §1

Test [11] has as its system Canis familiaris. As to the kind of experiment: Percent change in left ventricular pressure (dP/dtmax) in anesthetized dog after iv administration at 10 mg/kg. The class given is functional, Canis lupus familiaris, Heart left ventricle. A digest of the protocol:
as §1

The test system of test [12] is Canis familiaris. The test is described as follows: Percent change in left ventricular pressure (dP/dtmax) in anesthetized dog after iv administration at 0.925 mg/kg. It is filed as functional, Canis lupus familiaris, Heart left ventricle. A digest of the protocol: as §1
Test [13] has as its system Canis familiaris. The test is described as follows: Percent change in mean arterial blood pressure (MAP) in anesthetized open chest dogs iv administration at 0.9250 mg/kg. The class given is functional, Canis lupus familiaris. The note with it: dose 0.925 mg/kg. In outline:
as §1

For test [14], the system named is Canis familiaris. The test is described as follows: Percent increase in contractile force (CF) in anesthetized open-chest dogs iv administration of 0.925 mg/kg. The class given is functional, Canis lupus familiaris. In outline:
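Anesthetized open-chest dogs. After a right thoracotomy, contractile force was recorded by a Walton Brodie strain gauge sutured to the right ventricle at 100 g baseline tension. Compound was given iv by infusion pump into a femoral vein, one drug per animal, in three to four stepwise increasing doses. Each dose ran over 5 min, starting once the previous dose's effect peaked. Values are % increase over predrug control vs cumulative mg/kg dose.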

Test [15] relates to Canis familiaris. As to the kind of experiment: Percent change in heart rate (HR) in anesthetized open chest dogs after a iv dose of 0.925 mg/kg. The class given is functional, Canis lupus familiaris. A digest of the protocol:
as §1

The test system of test [16] is Canis familiaris. The test is described as follows: Percent increase in left ventricular pressure (dP/dtmax) of anesthetized dog after id administration at 1 mg/kg. The class given is functional, Canis lupus familiaris, Heart left ventricle. The note with it: route intraduodenal. In outline:
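Anesthetized open-chest dogs. Left ventricular pressure was measured by Millar catheter and dP/dtmax derived. Compound was given as a 10-mL bolus into the duodenum through a catheter placed 2 cm distal to the pylorus via flank incision. Dissolved in DMF diluted to 10% in saline, or as HCl salt in saline. Response is % change over predrug control, monitored continuously.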

Test [17] deals with Canis familiaris. The test is described as follows: Percent change in heart rate (HR) in anesthetized open chest dogs after a iv dose of 1 mg/kg. The class given is functional, Canis lupus familiaris. A digest of the protocol:
as §1

The test system of test [18] is Canis familiaris. The test is described as follows: Percent change in mean arterial blood pressure (MAP) in anesthetized open chest dogs iv administration at 1 mg/kg. It is filed as functional, Canis lupus familiaris. A digest of the protocol: as §1
The test system of test [19] is Canis familiaris. As to the kind of experiment: Contractile force in anesthetized open chest dogs id administration 1.00 mg/kg. The note with it: route intraduodenal. The class given is functional, Canis lupus familiaris. A digest of the protocol: as §2
For test [20], the system named is Canis familiaris. As to the kind of experiment: Percent change in heart rate (HR) in anesthetized open chest dogs after a iv dose of 0.025 mg/kg. It is filed as functional, Canis lupus familiaris. A digest of the protocol: as §1
Test [21] has as its system Canis familiaris. The test is described as follows: Contractile force in anesthetized open chest dogs id administration at 1.00 mg/kg. The class given is functional, Canis lupus familiaris. The note with it: route intraduodenal. In outline:
as §2

Test [22] deals with Canis familiaris. As to the kind of experiment: Percent change in mean arterial blood pressure (MAP) in anesthetized open chest dogs iv administration at 0.025 mg/kg. It is filed as functional, Canis lupus familiaris. A digest of the protocol:
as §1

In test [23] the test system is Canis familiaris. The test is described as follows: Percent change in left ventricular pressure (dP/dtmax) in anesthetized dog after iv administration at 0.025 mg/kg. The class given is functional, Canis lupus familiaris, Heart left ventricle. A digest of the protocol:
as §1

Test [24] relates to Canis familiaris. The test is described as follows: Percent increase in contractile force (CF) in anesthetized open-chest dogs iv administration of 0.025 mg/kg. It is filed as functional, Canis lupus familiaris. In outline:
as §1

Turning to `COc1cc(OC)c2c(C)nc(O)cc2c1`, the values for the Increase in the test on Canis familiaris [1] and in the test on Canis familiaris [3] were 91% and 62%, respectively. Besides, at Phosphodiesterase 3, the 50% inhibitory concentration (IC50) worked out at 80 µM. Moreover, it took a dose of 0.375 mg/kg to reach the 50% effect level in the test with Canis familiaris [2] (ED50). Moreover, the values for the Change in the test with Canis familiaris [4] and with Canis familiaris [5] were -18% and 13%, respectively.
For `COC(=O)CCc1c(O)nc(C)c2cc(OC)c(OC)cc12`, the Change in the test with Canis familiaris [6] was -12%; in the test on Canis familiaris [7], 34%; with Canis familiaris [8], -11%; in the test with Canis familiaris [10], 12%. For the same molecule, the Increase with Canis familiaris [1] came out at 140%; with Canis familiaris [3] it was 78%; in the test on Canis familiaris [9], 105%; in the test on Canis familiaris [11], 52%. This molecule returned an IC50 against Phosphodiesterase 3 of 35 µM. The same molecule registered a median effective dose (ED50) with Canis familiaris [2] of 0.165 mg/kg.
Consider `COc1ccc2c(C)nc(O)cc2c1`, for which the figures for the Increase with Canis familiaris [12] and in the test with Canis familiaris [14] were 56% and 65%, respectively. The half-inhibitory concentration (IC50) against Phosphodiesterase 3 stood at 160 µM. The Change came to 0% with Canis familiaris [13] and 8% with Canis familiaris [15]. Further, in the test on Canis familiaris [2], it took a dose of 0.6 mg/kg to reach the 50% effect level (ED50).
For `CCCc1c(O)nc(C)c2cc(OC)c(OC)cc12`, the Change in the test with Canis familiaris [6] is on record as 4%; in the test with Canis familiaris [7], 22%; in the test on Canis familiaris [17] it was 5%; with Canis familiaris [18], 3%. The Increase is on record as 108% with Canis familiaris [1], 20% in the test with Canis familiaris [16], 55% with Canis familiaris [3] and 20% with Canis familiaris [19]. Also, the 50% inhibitory concentration (IC50) on Phosphodiesterase 3 is 5 µM. This molecule gave a median effective dose (ED50) with Canis familiaris [2] of 0.125 mg/kg.
At Phosphodiesterase 3, `CCc1c(O)nc(C)c2cc(OC)c(OC)cc12` gave an IC50 of 2 µM. Besides, the Increase with Canis familiaris [16] was 92%; in the test on Canis familiaris [21], 132%; in the test with Canis familiaris [23], 98%; in the test with Canis familiaris [24] it was 143%. Further, the Change is recorded as 13% in the test with Canis familiaris [20], 22% in the test on Canis familiaris [17], -22% in the test on Canis familiaris [18] and -12% in the test with Canis familiaris [22]. This molecule gave an ED50 in the test with Canis familiaris [2] of 0.012 mg/kg.
